Test results: paper PMC4792293 (RSC advances, 2015)
Read-outs that look alike come from different tables or passages of the source.

How the values were obtained:
α-glucosidase [1] = target: T1, α-glucosidase (Saccharomyces cerevisiae, UniProt P53341); experiment: Isothermal titration calorimetry; type: binding; settings: for binding constants (Ka) / ΔG / Ka / ΔH / ΔS / N [GCGs/α-glucosidase] (ligand:enzyme ratio): ITC; for ITC titration peaks: ligand concentrations 1 – 4 mM
How it was run: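 Test compound (1–4 mM) was titrated into α-glucosidase (0.026–0.031 mM) in the cell, both in 100 mM phosphate, pH 7.0, and degassed 20 min under vacuum. Titration used 17 injections at 240 s intervals, 25 °C, with stirring at 310 rpm. Blanks were buffer into buffer and compound into buffer. Data were fit by nonlinear regression to a single-site binding model.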

α-glucosidase [2] = target: T1, α-glucosidase; experiment: Circular dichroism; type: binding; settings: α-glucosidase 2 μM; for β-Turns %: control 14.3; for β-Fold %: control 21.9; for Unordered %: control 26.9; for α-Helix %: control 36.3
How it was run: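 Far-UV CD spectra (190–240 nm) at 25 °C. Yeast α-glucosidase at 2 μM was co-incubated with test compound at 0–80 μM for 20 min at 37 °C in 0.1 M sodium phosphate, pH 6.8, in a 1.0 mm path-length cell. Spectra were blank-subtracted against buffer, noise-reduced and smoothed. Secondary-structure fractions were estimated with the DichroWeb server.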

[3] = target: T2, α-Glucosidase (EC 3.2.1.20) from Saccharomyces cerevisiae (Saccharomyces cerevisiae, UniProt P53341); experiment: α-glucosidase inhibitory assay; type: biochemical
[4] = target: T2, α-Glucosidase (EC 3.2.1.20) from Saccharomyces cerevisiae; experiment: Kinetics of α-glucosidase inhibition; type: biochemical; settings: Lineweaver-Burk plots, ligand 2 – 250 μM
How it was run: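 Two inhibitor concentrations within 2–250 μM were tested against p-nitrophenyl-α-D-glucopyranoside at 1–1000 μM in 50 mM phosphate, pH 6.8. Enzyme and inhibitor were pre-incubated for 30 min, at room temperature per the methods but at 37 °C per the figure legend. Substrate was then added, reacted 60 s at room temperature and read at 405 nm. Inhibition type was assigned from double-reciprocal plots.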

α-glucosidase [5] = settings: cited from earlier work
[6] = yeast α-glucosidase, pNPG, pH 6.9, 25 °C, mean ± S.D. from three independent experiments

T2 sequence (P53341 whole entry): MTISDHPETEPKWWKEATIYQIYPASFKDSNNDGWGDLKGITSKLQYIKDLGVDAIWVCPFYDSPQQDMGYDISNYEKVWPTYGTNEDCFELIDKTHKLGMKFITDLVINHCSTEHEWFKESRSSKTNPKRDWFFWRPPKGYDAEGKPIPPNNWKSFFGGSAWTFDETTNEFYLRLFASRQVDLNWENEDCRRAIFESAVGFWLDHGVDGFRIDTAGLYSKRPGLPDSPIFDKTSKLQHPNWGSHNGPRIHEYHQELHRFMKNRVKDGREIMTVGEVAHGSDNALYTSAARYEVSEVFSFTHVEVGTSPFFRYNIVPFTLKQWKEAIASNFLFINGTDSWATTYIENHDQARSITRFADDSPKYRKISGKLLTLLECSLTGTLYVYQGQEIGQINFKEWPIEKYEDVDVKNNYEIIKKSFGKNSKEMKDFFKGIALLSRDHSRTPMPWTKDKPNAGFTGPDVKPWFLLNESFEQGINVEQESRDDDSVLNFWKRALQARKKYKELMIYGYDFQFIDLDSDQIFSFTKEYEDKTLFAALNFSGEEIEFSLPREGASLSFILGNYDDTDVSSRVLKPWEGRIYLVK
T1 sequence (P53341 whole entry): as above

Question: With `O=C(OC[C@H]1OC[C@H](OC(=O)c2cc(O)c(O)c(O)c2)[C@@H](OC(=O)c2cc(O)c(O)c(O)c2)[C@@H]1OC(=O)c1cc(O)c(O)c(O)c1)c1cc(O)c(O)c(O)c1` [maplexin J] as the molecule, how does the “binding constants (Ka)” value (α-glucosidase [1]) read?
Answer: Its value is 42200 mol⁻¹.

Question: And the ΔG (α-glucosidase [1])?
Answer: The ΔG was -6.31 kcal/mol.

Question: And the Ka (α-glucosidase [1]; 25 °C, phosphate buffer pH 7.0)?
Answer: Its Ka is 4.22 10^4 mol^−1.

Question: And the ΔG (α-glucosidase [1]; 25 °C, phosphate buffer pH 7.0)?
Answer: Its ΔG is -1.51 kcal/mol.

Question: And the ΔH (α-glucosidase [1]; 25 °C, phosphate buffer pH 7.0)?
Answer: The ΔH was -6.016 kcal/mol.

Question: And the ΔS (α-glucosidase [1]; 25 °C, phosphate buffer pH 7.0)?
Answer: Its ΔS is 63.31 J mol^−1 K^−1.

Question: What about the “N [GCGs/α-glucosidase] (ligand:enzyme ratio)” value (α-glucosidase [1]; 25 °C, phosphate buffer pH 7.0, listed as MJ) of the same molecule?
Answer: The value was 1.01.

Question: What about the β-Turns % (α-glucosidase [2]; ligand 20 μM) of the same molecule?
Answer: The β-Turns % was 20.4%.

Question: What about the β-Fold % (α-glucosidase [2]; ligand 20 μM) of the same molecule?
Answer: The β-Fold % was 21.1%.

Question: What about the Unordered % (α-glucosidase [2]; ligand 20 μM) of the same molecule?
Answer: Its Unordered % is 26.4%.

Question: And the α-Helix % (α-glucosidase [2]; ligand 20 μM)?
Answer: The α-Helix % was 31.8%.

Question: And the β-Turns % (α-glucosidase [2]; ligand 40 μM)?
Answer: The β-Turns % was 19.1%.

Question: What about the β-Fold % (α-glucosidase [2]; ligand 40 μM) of the same molecule?
Answer: Its β-Fold % is 24.4%.

Question: What about the Unordered % (α-glucosidase [2]; ligand 40 μM) of the same molecule?
Answer: The Unordered % was 25.3%.

Question: What about the α-Helix % (α-glucosidase [2]; ligand 40 μM) of the same molecule?
Answer: Its α-Helix % is 30.7%.

Question: And the IC50 [3, 6]?
Answer: Its IC50 is 4.27 ± 0.13 µM.

Question: What about the “potency relative to maplexins E and F” value ([3]; α-glucosidase inhibition) of the same molecule?
Answer: Its value is “three times more potent than maplexins E and F”.

Question: What about the Type of inhibition [4] of the same molecule?
Answer: Its Type of inhibition is “noncompetitive”.

Question: What does the source list for `O=C(O[C@H]1CO[C@H](CO)[C@@H](O)[C@@H]1O)c1cc(O)c(O)c(O)c1` [ginnalin C]?
Answer: ITC titration peaks (α-glucosidase [1]): too weak to yield thermodynamic parameters; IC50 [3]: > 1000 µM

Question: For `O=C(OC[C@H]1OC[C@H](OC(=O)c2cc(O)c(O)c(O)c2)[C@@H](O)[C@@H]1O)c1cc(O)c(O)c(O)c1` [ginnalin A], which ITC titration peaks (α-glucosidase [1]) is on record?
Answer: Its ITC titration peaks is “too weak to yield thermodynamic parameters”.

Question: What about the β-Turns % (α-glucosidase [2]; ligand 40 μM) of the same molecule?
Answer: The β-Turns % was 11.5%.

Question: What about the β-Fold % (α-glucosidase [2]; ligand 40 μM) of the same molecule?
Answer: Its β-Fold % is 22.7%.

Question: And the Unordered % (α-glucosidase [2]; ligand 40 μM)?
Answer: Its Unordered % is 27.8%.

Question: And the α-Helix % (α-glucosidase [2]; ligand 40 μM)?
Answer: Its α-Helix % is 37.8%.

Question: What about the β-Turns % (α-glucosidase [2]; ligand 80 μM) of the same molecule?
Answer: Its β-Turns % is 15.8%.

Question: What about the β-Fold % (α-glucosidase [2]; ligand 80 μM) of the same molecule?
Answer: The β-Fold % was 22.5%.

Question: What about the Unordered % (α-glucosidase [2]; ligand 80 μM) of the same molecule?
Answer: Its Unordered % is 27.7%.

Question: What about the α-Helix % (α-glucosidase [2]; ligand 80 μM) of the same molecule?
Answer: The α-Helix % was 33.5%.

Question: What about the IC50 [3] of the same molecule?
Answer: The IC50 was 216 ± 3.19 µM.

Question: And the Type of inhibition [4]?
Answer: Its Type of inhibition is “noncompetitive”.

Question: For `O=C(OC[C@H]1OC[C@H](O)[C@@H](O)[C@@H]1O)c1cc(O)c(O)c(O)c1` [ginnalin B], which ITC titration peaks (α-glucosidase [1]) is on record?
Answer: The ITC titration peaks was “too weak to yield thermodynamic parameters”.

Question: What about the IC50 [3] of the same molecule?
Answer: Its IC50 is over 1000 µM.

Question: Which Type of inhibition (α-glucosidase [5]; positive control) does the source give for `C[C@H]1O[C@H](O[C@H]2[C@H](O)[C@@H](O)[C@@H](O[C@H]3[C@H](O)[C@@H](O)C(O)O[C@@H]3CO)O[C@@H]2CO)[C@H](O)[C@@H](O)[C@@H]1N[C@H]1C=C(CO)[C@@H](O)[C@H](O)[C@H]1O` (stereo partly shown) [acarbose] here?
Answer: Its Type of inhibition is “competitive inhibitor”.

Question: With `O=C(OC[C@H]1O[C@@H](OC(=O)c2cc(O)c(O)c(O)c2)[C@H](OC(=O)c2cc(O)c(O)c(O)c2)[C@@H](OC(=O)c2cc(O)c(O)c(O)c2)[C@@H]1OC(=O)c1cc(O)c(O)c(O)c1)c1cc(O)c(O)c(O)c1` [PGG, pentagalloyl glucose] as the molecule, how does the Type of inhibition (α-glucosidase [5]) read?
Answer: The Type of inhibition was “noncompetitive α-glucosidase inhibitor”.

Question: Which “binding constants (Ka)” value (α-glucosidase [1]) does the source give for maplexin F here?
Answer: The value was 28500 mol⁻¹.

Question: And the ΔG (α-glucosidase [1])?
Answer: The ΔG was -6.09 kcal/mol.

Question: And the Ka (α-glucosidase [1]; 25 °C, phosphate buffer pH 7.0)?
Answer: The Ka was 2.85 10^4 mol^−1.

Question: What about the ΔG (α-glucosidase [1]; 25 °C, phosphate buffer pH 7.0) of the same molecule?
Answer: Its ΔG is -1.46 kcal/mol.

Question: And the ΔH (α-glucosidase [1]; 25 °C, phosphate buffer pH 7.0)?
Answer: Its ΔH is -2.452 kcal/mol.

Question: And the ΔS (α-glucosidase [1]; 25 °C, phosphate buffer pH 7.0)?
Answer: Its ΔS is 14.06 J mol^−1 K^−1.

Question: What about the “N [GCGs/α-glucosidase] (ligand:enzyme ratio)” value (α-glucosidase [1]; 25 °C, phosphate buffer pH 7.0, listed as MF) of the same molecule?
Answer: The value was 1.01.

Question: And the β-Turns % (α-glucosidase [2]; ligand 20 μM)?
Answer: The β-Turns % was 15.6%.

Question: What about the β-Fold % (α-glucosidase [2]; ligand 20 μM) of the same molecule?
Answer: Its β-Fold % is 24.7%.

Question: What about the Unordered % (α-glucosidase [2]; ligand 20 μM) of the same molecule?
Answer: The Unordered % was 28.4%.

Question: What about the α-Helix % (α-glucosidase [2]; ligand 20 μM) of the same molecule?
Answer: The α-Helix % was 30.7%.

Question: What about the β-Turns % (α-glucosidase [2]; ligand 40 μM) of the same molecule?
Answer: The β-Turns % was 16.6%.

Question: And the β-Fold % (α-glucosidase [2]; ligand 40 μM)?
Answer: The β-Fold % was 22.7%.

Question: What about the Unordered % (α-glucosidase [2]; ligand 40 μM) of the same molecule?
Answer: Its Unordered % is 28.9%.

Question: What about the α-Helix % (α-glucosidase [2]; ligand 40 μM) of the same molecule?
Answer: Its α-Helix % is 31.2%.

Question: What about the IC50 [3, 6] of the same molecule?
Answer: Its IC50 is 13.7 ± 0.87 µM.

Question: And the Type of inhibition [4]?
Answer: The Type of inhibition was “noncompetitive”.
